# Screens as filed in PubChem.
# ARNT TACC3 PPI: ARNT/TACC3 interaction disruption | Q9Y6A5 | AlphaScreen His-ARNT PAS-B/GST-TACC3 binding, luminescence; TACC3 fragment carries E629A point mutation | inhibition, % at 9.99 µM | 390,000 compounds, 0.66% hits;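 active = mean inhibition of replicates at least 50% and at least half of replicates each reaching 50%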;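 note: 0% = complete ARNT plus TACC3 wells and 100% = ARNT alone without TACC3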
# DDE Tn7 FP inh: DD(E)-Tn7 binding inhibition, primary FP screen; P02675; 370,000 compounds, 0.13% hits; inhibition, % at 8.3 µM; FP displacement of FITC-Tn7 peptide from fibrin DD(E); 0% = median of compound wells per plate;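 active = inhibition above the mean of compounds falling within the control limits plus 3 SD of them, cut at about 14% in these data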;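 note: 0% = plate median of compound wells and 100% = 10 µM Aha-Tn7 peptide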
# Target sequence (P02675 whole entry, looked up): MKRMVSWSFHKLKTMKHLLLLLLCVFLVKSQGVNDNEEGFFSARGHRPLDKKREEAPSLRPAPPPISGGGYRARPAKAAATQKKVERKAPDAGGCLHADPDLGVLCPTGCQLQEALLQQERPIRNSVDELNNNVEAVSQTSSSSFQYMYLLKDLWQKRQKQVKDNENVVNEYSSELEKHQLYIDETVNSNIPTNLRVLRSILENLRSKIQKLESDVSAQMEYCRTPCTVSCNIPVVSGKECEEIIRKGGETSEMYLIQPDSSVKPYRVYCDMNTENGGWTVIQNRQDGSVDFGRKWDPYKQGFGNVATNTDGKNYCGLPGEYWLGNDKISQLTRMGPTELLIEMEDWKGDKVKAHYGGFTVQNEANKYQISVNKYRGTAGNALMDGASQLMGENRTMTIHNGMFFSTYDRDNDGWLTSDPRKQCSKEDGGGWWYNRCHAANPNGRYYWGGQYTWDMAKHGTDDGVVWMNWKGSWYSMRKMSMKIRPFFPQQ
#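 System: human fibrin DD(E); quantity: Fibrin-DD(E) at 2 µM final; also added: fluorescent Tn7 probe at 0.1 µM; compound dosing: single nominal test concentration of 8.3 µM per compound; schedule: 10 min preincubation, 3 h with tracer, room temperature; detection: fluorescence polarization of the labelled Tn7 tracer; repeats: one replicate per compound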
# CAL PDZ FP-1: human CAL PDZ-peptide interaction inhibition; inhibition, % at 20 µM; 330,000 compounds, 0.02% hits; purified CAL PDZ, TMR-peptide fluorescence polarization, 1 h; Q9HD26; AID 504414;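 active = highest replicate inhibition of at least 40%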;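 note: plate controls were DMSO neutral control wells for no effect and unlabeled competitor peptide control wells for full effect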
#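 Material: tagged CAL PDZ domain; buffer or medium: 25 mM sodium phosphate pH 7.4, 150 mM NaCl, TCEP, IgG, Thesit; compound dosing: single point, 20 µM; schedule: 1 h incubation at room temperature before polarization reading; measured by: FP readout, S and P plane fluorescence; read-out basis: percent inhibition from loss of millipolarization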
# CAL PDZ FP-2: blocks peptide binding to the human CAL PDZ domain | Q9HD26 | purified CAL PDZ, TMR-peptide fluorescence polarization, 1 h | inhibition, % at 24.9 µM | 300,000 compounds, 0.92% hits;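 active = mean inhibition of at least 30% with at least half of replicates also reaching 30%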;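 note: 0% = DMSO neutral control and 100% = excess unlabeled competitor peptide PRC23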
# DDE Tn6 FP inh: inhibitors of Tn6 peptide binding to human fibrin DD(E); P02675; inhibition, % at 8.3 µM; 370,000 compounds, 0.21% hits; AID 720509; Fibrin DD(E) TRITC-Tn6 fluorescence polarization displacement;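 active = inhibition above a per-campaign cutoff: mean of compounds within control limits plus 3 SD, cut at about 15% in these data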;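 note: 0% = median of all compound wells on the plate and 100% = blocking peptide control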
# GRK2 inh: inhibitors of human GRK2 displacing RNA aptamer | P25098 | bead flow cytometry, FAM-aptamer displacement from GRK2 | inhibition of aptamer binding, % at 10 µM | 330,000 compounds, 0.59% hits | AID 488847;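 active = inhibition of aptamer binding above 40%, roughly 3 SD of noise, on plates passing a quality check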;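 note: median bead fluorescence of bound FAM aptamer so fluorescent compounds give negative values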
# GRK2 inh confirm: confirmation of human GRK2 inhibitors displacing RNA aptamer; 2,000 compounds, 4% hits; shares compounds with GRK2 inh; AID 504451; aptamer displacement, % at 10 µM; bead-bound GRK2, FAM-aptamer displacement, flow cytometry;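 active = aptamer displacement above 40%, near three times the noise of non-fluorescent compounds, on plates passing quality checks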;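 note: negative values mostly reflect intrinsic compound fluorescence rather than true enhancement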
# Aptamer quench SP: aptamer fluorescence quenching in GRK2 counter-screen | 2,000 tested, under 10 active | shares compounds with GRK2 inh | AID 504580 | Carboxyfluorescein RNA aptamer on beads, flow cytometry quenching; active compounds read low | fluorescence response (% of DMSO), % at 10 µM;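 active = compounds that quench the bead-bound fluorescent RNA probe, cutting fluorescence to under half of the solvent control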;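 note: counterscreen run without GRK2 so only probe quenching by compound is measured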
# GRK2 CP2: confirmation of human GRK2 inhibitors binding RNA aptamer site; shares compounds with GRK2 inh; 360 tested, under 10 active; inhibition of aptamer binding, % at 10 µM; bead-bound GRK2, FAM-aptamer displacement, flow cytometry; AID 504782;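 active = inhibition of aptamer binding above 40%, about triple the noise seen with nonglowing compounds, on plates passing quality control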;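 note: negative values mostly come from compounds that fluoresce themselves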
# FAM quench SP: aptamer fluorescence quenching in GRK2 counter-screen; shares compounds with GRK2 inh; carboxyfluorescein RNA aptamer beads, flow cytometry quenching; active compounds read low; fluorescence response vs DMSO, % at 10 µM; 360 tested, under 10 active;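 active = response vs DMSO under 50%, meaning signal dropped by over half, treated as fluorescence quencher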;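 note: labelled aptamer on streptavidin beads without GRK2 as a quench counter-screen; 100% = bead fluorescence of DMSO wells and lower means quenching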
# The depositor's hits bear a star; . = no result given. Compounds with a hit are over-represented: about 1.8% of the library has one in this group of screens.
SMILES,ARNT TACC3 PPI,DDE Tn7 FP inh,CAL PDZ FP-1,CAL PDZ FP-2,DDE Tn6 FP inh,GRK2 inh,GRK2 inh confirm,Aptamer quench SP,others
CCn1nc(NC(=O)C(C)(C)C)c2cc3cccc(C)c3nc21,-61,-3,1,-3,5,50*,2,102,
N#C[C@H]1[C@@H](c2ccc(C3=CCCC3)cc2)[C@H](CO)N1C(=O)C1CC1,-2,.,.,.,.,.,.,.,
COc1ccc(CNC(=O)C2CCCN(S(=O)(=O)c3c(C)noc3/C=C/N(C)C)C2)cc1 (stereo not drawn),-1,-1,-1,.,-6,5,3,99,
Cc1cc(C)n2nc(SCC(=O)N(CC(C)C)c3c(N)n(CC(C)C)c(=O)[nH]c3=O)nc2n1,-4,8,-2,-3,8,1,.,.,
Cc1c(C(=O)O)cccc1-n1c(C)cc(/C=N/Nc2ccc([N+](=O)[O-])cn2)c1C,17,-1,0,5,-3,0,.,.,
COc1ccc(CNC(=O)c2cc3c(=O)n4cccc(C)c4nc3n(CC3CCCO3)c2=N)cc1 (stereo not drawn),-6,0,-1,1,-5,0,-2,97,
O=C(c1cccc(C(F)(F)F)c1)N1CC[C@H]2[C@H](CCCN2Cc2ccc(F)cc2)C1,.,4,.,.,3,.,.,.,
CC1CCCCC1NCC(=O)NCc1ccc(F)cc1 (stereo not drawn),-4,4,25,0,-2,1,.,.,
C/C(=N\OCc1ccccc1C#N)c1cc2ccccc2o1,-1,-4,-2,3,4,47*,-11,100,
C/C(=N\NC(=O)c1ccncc1)c1ccc(N2CCOCC2)cc1,-1,-2,1,-3,-1,0,.,.,
O=C(NCc1ccccc1Cl)C1CCCN(S(=O)(=O)c2cccc3nonc23)C1 (stereo not drawn),-17,1,-2,0,7,1,0,96,
CC(CCCCC(=O)Nc1ccc(C(F)(F)F)cc1)NCCc1cnc[nH]1 (stereo not drawn),.,.,.,.,.,0,.,.,
Cc1ccc(-c2nc(NC(=O)CSc3cc(C)c4ccccc4n3)ns2)cc1,-9,-2,-1,.,-1,2,.,.,
COc1ccccc1Oc1c(C)oc2c(CN3CCOCC3)c(O)ccc2c1=O,.,-5,-2,-2,6,58*,3,99,
CC(=O)N(c1ccccc1)c1ccc([N+](=O)[O-])cc1[N+](=O)[O-],-4,5,0,3,9,1,.,.,GRK2 CP2=-17;FAM quench SP=100
O=C(N/N=C/c1ccco1)c1cnccn1,14,-5,1,0,0,1,.,.,
O=C(C[C@H]1C[C@@H]2c3cc(NC(=O)C4CCOCC4)ccc3O[C@@H]2[C@@H](CO)O1)NCc1ccncc1,1,.,.,.,.,.,.,.,
O=C(CC1SC(N2CCCCC2)=NC1=O)Nc1cccc(C(=O)NCc2ccccc2)c1 (stereo not drawn),-1,4,-1,-4,5,3,-1,99,
CC(=O)N/C(=C\c1ccccc1)C(=O)NCc1ccc2c(c1)OCO2,.,5,-2,-2,3,64*,1,97,
Cc1ccc(NC(=O)c2cc(NC(=O)/C=C\C(=O)O)ccc2N2CCCCC2)cc1,-1,4,-3,-3,-8,2,.,.,
CN(Cc1ccccc1)C(=O)CN1C(=O)NC2(CCCC2)C1=O,-5,-4,-1,-1,-6,2,.,.,
CC(C)=C1C2CCC1C1C(=O)N(c3ccc4c(c3)OCO4)C(=O)C21 (stereo not drawn),-1,-5,0,-1,-3,48*,.,.,GRK2 CP2=-42;FAM quench SP=101
Cc1cc(Br)ccc1Nc1nc(N)nc(N)c1N=O,-5,8,-1,0,-3,.,.,.,
Cc1cc(C)c(C)c(S(=O)(=O)N2C(=S)NC(=O)C2CC(C)C)c1C (stereo not drawn),-4,1,-1,-1,2,96*,-3,102,
CCCNC(=O)N(C)C[C@H]1Oc2cc(-c3ccccc3F)ccc2S(=O)(=O)N([C@@H](C)CO)C[C@H]1C,-10,.,.,.,.,.,.,.,
SMILES,ARNT TACC3 PPI,DDE Tn7 FP inh,CAL PDZ FP-1,CAL PDZ FP-2,DDE Tn6 FP inh,GRK2 inh,GRK2 inh confirm,Aptamer quench SP,others
COc1ccccc1CNC(=O)C(=O)NCC1OCCN1S(=O)(=O)c1ccc2c(c1)OCCO2 (stereo not drawn),-4,-2,-1,.,11,41*,-2,100,
CCNc1nc(NCC)n2c(SCC(=O)Nc3ccc(NC(C)=O)cc3)nnc2n1,.,-1,-1,-3,-1,31,.,.,GRK2 CP2=0;FAM quench SP=106
CCCNC(=O)C(Cc1ccc(I)cc1)NC(=O)C1CC1 (stereo not drawn),-7,-2,0,-3,-9,2,.,.,
CC(NS(=O)(=O)c1ccc(Br)cc1)C(=O)NCc1ccc2c(c1)OCO2 (stereo not drawn),-7,9,0,0,-2,2,.,.,
Cc1cc(C)c(OCC(=O)N2CCN(c3ncc(C(F)(F)F)cc3Cl)CC2)c(C)c1,2,0,-3,1,-5,80*,.,.,GRK2 CP2=19;FAM quench SP=100
CC(C)NC(=O)CC1(C(=O)NCc2ccc(Cl)cc2)CCCC1,-1,-1,0,-3,-1,50*,.,.,GRK2 CP2=-1;FAM quench SP=104
COc1ccc(NC(=O)C2CCN(S(=O)(=O)c3ccc(OC)c(OC)c3)CC2)c(OC)c1,-2,8,-1,-16,1,1,.,.,
CCOC(=O)Cc1cc(=O)n2[nH]c(C)c(-c3ccc(OC)cc3)c2n1,12,-8,-1,.,-7,71*,-3,99,
COc1ccccc1NC(=O)/C(=C\c1cccnc1)NC(=O)c1ccccc1,-3,-1,-1,-1,-2,2,.,.,
C=CCNC(=S)NNC(=O)C(CCCC)CC(O)COCC(C)C (stereo not drawn),-7,5,1,0,-3,45*,4,101,
CC(OC(=O)c1ccc([N+](=O)[O-])s1)C(=O)NC1CCCCC1C (stereo not drawn),-16,2,-1,.,9,33,2,96,
COc1cc(C(=O)NCc2nnc(SCC(=O)Nc3cc(C)cc(C)c3)o2)cc(OC)c1OC,-3,7,-2,-1,2,0,.,.,
